# Results collected from several papers.
# JAK1: Tyrosine-protein kinase JAK1 (JAK1, Homo sapiens, UniProt P23458)
# JAK1 JH2: Tyrosine-protein kinase JAK1, JH2 (JAK1, Homo sapiens, UniProt P23458)
# JAK1 JH1: Tyrosine-protein kinase JAK1, JH1 (JAK1, Homo sapiens, UniProt P23458)
SMILES,target,read-out,mode,technique,concentration,measurement,value
Cn1cc(-c2cccc(N3CCc4c(sc5c4CC(C)(C)C5)C3=O)c2CO)cc(Nc2ccncn2)c1=O,JAK1,enzyme activity,inhibitor,,1 µM,inhibition,-2%
CC(C)(C)c1cc(C=C(C#N)C#N)cc(Br)c1O,JAK1,enzyme activity,inhibitor,,0.5 µM,remaining activity,107%
Cn1cncc1[C@](O)(COc1ccc(C#N)cc1-c1ccc(OC(F)(F)F)cc1)c1ccc(C#N)cc1,JAK1 JH2,cell-free assay,,competition with immobilised ligand,1 µM,remaining binding,70%
COc1ncccc1-c1cnn2ccc(N3CCN(C(=O)OC(C)C)CC3)nc12,JAK1,binding,,competition with immobilised ligand,1 µM,remaining binding,100%
O=c1[nH]c2ccccc2n1C1CCN(Cc2ccc(-c3[nH]c4cc5ncnc5cc4nc3-c3ccccc3)cc2)CC1,JAK1,cell-free assay,,,0.5 µM,remaining signal,94.6%
C#Cc1n[nH]c2c(-c3cn(C(C)c4ccccn4)c(=O)[nH]c3=O)cc(F)cc12 (centres unmarked),JAK1,enzyme activity,inhibitor,,1 µM,inhibition,-2.3%
Cn1cc(-c2cc(F)cc(N3CCn4c(cc5c4CCCC5)C3=O)c2CO)cc(Nc2ccc(N3CCN(C4COC4)CC3)cn2)c1=O,JAK1,enzyme activity,inhibitor,,0.1 µM,inhibition,6%
COc1cc(Nc2ncc(F)c(Nc3ccc4c(n3)NC(=O)C(C)(C)O4)n2)cc(OC)c1OC,JAK1 JH1,binding,,competition with immobilised ligand,10 µM,inhibition,100%
Nc1ncc(-c2nc(N3CCOCC3)nc(N3CCOCC3)n2)c(C(F)F)n1,JAK1 JH1,binding,,competition with immobilised ligand,10 µM,remaining binding,90%
N#CC1(c2ccccn2)CCN(Cc2cc(C(=O)O)c(=O)n3ccccc23)CC1,JAK1 JH2,cell-free assay,,competition with immobilised ligand,1 µM,remaining binding,84%
Cc1nn(C)cc1-c1nc2c(N3CCN(Cc4ccc(Cl)cc4)CC3)c(Cl)cnc2[nH]1,JAK1 JH1,binding,,competition with immobilised ligand,1 µM,remaining binding,46%
